A short description of assay [1]: Inhibition of tubulin in rat A10 cells assessed as induction of cellular microtubule disassembly after 18 hrs by indirect immunofluorescence technique. It counts as cell-based. To be noted: A10, 18 h. The method, boiled down:
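A-10 cells plated on glass coverslips and treated with compound at varying concentrations for 18 h. After fixation, microtubules immunostained with a β-tubulin antibody (indirect immunofluorescence) and nuclei stained with DAPI. Read by fluorescence microscopy. Percentage of cellular microtubule loss estimated visually across the concentration range.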

Assay [2] can be described thus: Inhibition of tubulin polymerization by turbidimetry. Summed up: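 Tubulin at 10 µM (1.0 mg/mL). Polymerization followed turbidimetrically at 350 nm in temperature-controlled spectrophotometers.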
In assay [3] the test system is MCF7. The assay is described as follows: Antiproliferative activity against human MCF7 cells after 24 hrs by SRB assay. In kind it is functional, cell-based. As to conditions: MCF7, 24 h. The method, boiled down: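 MCF-7 cells are grown for 24 h with or without drug, then for a further 48 h. Total cell protein is measured by sulforhodamine B staining, and the IC₅₀ is derived from it.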

pEC50, pIC50: −log10 of the molar value.

Consider `COc1ccc(C(=O)/C=C/c2cc(OC)c(OC)c(OC)c2)cc1B(O)O`, for which the pEC50 (usually the EC50 on a negative log10 scale, so that one unit is a factor of ten) in assay [1] was less than 4.82. Further, the negative-log IC50 (pIC50) (commonly −log10 of the IC50, conventionally taken in molar units) was less than 4.40 in assay [2] and less than 5.60 in assay [3].

For the origin of these results see ChEMBL document CHEMBL1157725 (Bioorg Med Chem, 2010).
